Data taken from ChEMBL document CHEMBL2401717, “Synthesis and bioactive evaluation of novel hybrids of metronidazole and berberine as new type of antimicrobial agents and their transportation behavior by human serum albumin” (Bioorg Med Chem, 2013).

Tests used:
Bacillus subtilis [1] = assay: Antibacterial activity against Bacillus subtilis after 24 hrs by twofold broth dilution method; type: functional
Summary of the method: (§1)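 MIC by NCCLS-recommended twofold broth microdilution, run in triplicate. Strains: B. subtilis ATCC6633, E. coli DH52, M. luteus ATCC4698, P. vulgaris ATCC6896, S. dysenteriae, S. aureus ATCC25923, MRSA N315, C. albicans ATCC76615, C. mycoderma. References were chloromycin, norfloxacin and berberine for bacteria, and fluconazole for fungi.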

Proteus vulgaris = assay: Antibacterial activity against Proteus vulgaris after 24 hrs by twofold broth dilution method; type: functional; summary of the method: as §1
Shigella dysenteriae = assay: Antibacterial activity against Shigella dysenteriae after 24 hrs by twofold broth dilution method; type: functional; summary of the method: as §1
[2] = Stability of the compound at pH 6.5 to 8.5 after 30 mins by UV spectrophotometry; type: physicochemical; details: buffer, pH 6.5, 0.5 h
Summary of the method: (§2)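 Stability followed by UV spectrometry across pH 6.5–8.5 and temperatures 30–80 °C.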

[3] = Stability of the compound at 30 to 80 degC after 30 mins by UV spectrophotometry; type: physicochemical; details: 0.5 h; summary of the method: as §2
Micrococcus luteus = assay: Antibacterial activity against Micrococcus luteus ATCC 4698 after 24 hrs by twofold broth dilution method; type: functional; details: ATCC 4698, 24 h; summary of the method: as §1
Candida albicans = assay: Antifungal activity against Candida albicans after 24 hrs by twofold broth dilution method; type: functional; summary of the method: as §1
Staphylococcus aureus [4] = assay: Antibacterial activity against methicillin-resistant Staphylococcus aureus N315 after 24 hrs by twofold broth dilution method; type: functional; details: N315, 24 h; summary of the method: as §1
Pseudomonas aeruginosa [5] = assay: Antibacterial activity against Pseudomonas aeruginosa after 24 hrs by twofold broth dilution method; type: functional
Summary of the method: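 Twofold broth dilution in 96-well microplates following NCCLS guidance; MIC read as the endpoint; tests run in triplicate.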

Staphylococcus aureus [6] = assay: Antibacterial activity against Staphylococcus aureus ATCC 25923 after 24 hrs by twofold broth dilution method; type: functional; details: ATCC 25923, 24 h; summary of the method: as §1
[7] = Solubility of the compound in phosphate buffer at pH 7.5 after 20 hrs by UV spectrophotometry; type: physicochemical
Summary of the method: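 Phosphate buffer pH 7.5 added to solid; suspension sonicated 10 min, then shaken at room temperature for 20 h and centrifuged. Supernatant concentration read by UV absorbance against a regression calibration curve (278 and 340 nm).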

Candida [8] = assay: Antifungal activity against Candida mycoderma after 24 hrs by twofold broth dilution method; type: functional; summary of the method: as §1
Escherichia coli [9] = assay: Antibacterial activity against Escherichia coli DH52 after 24 hrs by twofold broth dilution method; type: functional; details: DH52, 24 h; summary of the method: as §1
[10] = Octanol-water partition coefficient, log P of the compound after 24 hrs by UV-Vis spectrophotometry; type: physicochemical
Pseudomonas aeruginosa [11] = assay: Ratio of clinafloxacin MIC to compound MIC for Pseudomonas aeruginosa; type: functional
Albumin [12] = biological target: T1, Albumin (Homo sapiens, UniProt P02768); assay: Binding affinity to human serum albumin assessed as decrease in fluorescence quenching at 286K by UV-Vis spectroscopy; type: ADME; details: isolated protein
T1 sequence (P02768 whole entry): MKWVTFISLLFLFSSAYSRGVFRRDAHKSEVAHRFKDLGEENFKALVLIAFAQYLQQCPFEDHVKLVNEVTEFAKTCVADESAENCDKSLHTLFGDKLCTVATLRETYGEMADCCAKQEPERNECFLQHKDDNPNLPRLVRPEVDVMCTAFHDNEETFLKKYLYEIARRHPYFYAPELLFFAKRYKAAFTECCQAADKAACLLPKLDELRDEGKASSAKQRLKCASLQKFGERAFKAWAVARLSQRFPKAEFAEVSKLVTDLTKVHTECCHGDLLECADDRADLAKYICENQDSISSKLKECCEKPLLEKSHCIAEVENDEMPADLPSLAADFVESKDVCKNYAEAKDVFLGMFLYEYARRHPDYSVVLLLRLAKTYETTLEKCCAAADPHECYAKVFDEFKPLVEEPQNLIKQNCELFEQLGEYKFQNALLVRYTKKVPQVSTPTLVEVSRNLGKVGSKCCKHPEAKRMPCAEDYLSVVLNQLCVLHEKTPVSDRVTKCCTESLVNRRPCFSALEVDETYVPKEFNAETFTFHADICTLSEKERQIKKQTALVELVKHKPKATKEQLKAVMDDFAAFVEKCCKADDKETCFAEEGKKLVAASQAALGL
Summary of the method: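 Fluorescence of HSA fixed at 1.0 × 10^-5 mol L^-1, titrated with compound in 0.2 × 10^-5 mol L^-1 steps. Excitation 295 nm, emission scanned 300–450 nm, slits 2.5 nm, 1.0 cm quartz cells. Spectra recorded at several temperatures (286, 295, 298, 304, 310 K are cited in places). Data fitted by Stern–Volmer, modified Stern–Volmer and Scatchard equations to give binding constants and site number.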

Albumin [13] = biological target: T1, Albumin; assay: Binding affinity to human serum albumin by UV-Vis spectrophotometry; type: ADME; details: isolated protein
Summary of the method: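 HSA UV–vis absorption spectrum compared with the difference spectrum of HSA–compound complex minus compound at equal concentration; recorded at room temperature in 1.0 cm quartz cells.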

Candida [14] = assay: Ratio of fluconazole MIC to compound MIC for Candida mycoderma; type: functional
Summary of the method: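 MICs for the compound and for fluconazole against Candida mycoderma were measured in parallel by twofold broth microdilution in 96-well plates, following NCCLS guidance, in triplicate. The ratio was then taken from the two MICs.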

Staphylococcus aureus [15] = assay: Ratio of chloromycin MIC to compound MIC for Staphylococcus aureus ATCC 25923; type: functional
Escherichia coli [16] = assay: Ratio of chloromycin MIC to compound MIC for Escherichia coli DH52; type: functional
Staphylococcus aureus [17] = assay: Ratio of berberin MIC to compound MIC for Staphylococcus aureus ATCC 25923; type: functional
Bacillus subtilis [18] = assay: Ratio of chloromycin MIC to compound MIC for Bacillus subtilis; type: functional

SMILES	MIC (Bacillus subtilis [1])	MIC (Proteus vulgaris)	MIC (Shigella dysenteriae)	Stability [2]	Stability [3]	MIC (Micrococcus luteus)	MIC (Candida albicans)	MIC (Staphylococcus aureus [4])	MIC (Pseudomonas aeruginosa [5])	MIC (Staphylococcus aureus [6])	solubility at 20 h [7]	MIC (Candida [8])	MIC (Escherichia coli [9])	logP at 24 h [10]	also measured
COc1ccc2cc3[n+](cc2c1OCCN(CCn1c([N+](=O)[O-])cnc1C)Cc1ccc(F)cc1F)CCc1cc2c(cc1-3)OCO2.[Cl-]	64 µg/mL	64 µg/mL	256 µg/mL	Stable	Stable	128 µg/mL	64 µg/mL	16 µg/mL	128 µg/mL	16 µg/mL	60.6 µg/mL	128 µg/mL	128 µg/mL	-0.34	–
COc1ccc2cc3[n+](cc2c1OCCN(CCn1cnc([N+](=O)[O-])c1)Cc1ccc(F)cc1F)CCc1cc2c(cc1-3)OCO2.[Cl-]	32 µg/mL	16 µg/mL	4 µg/mL	Stable	Stable	16 µg/mL	16 µg/mL	32 µg/mL	16 µg/mL	16 µg/mL	94 µg/mL	8 µg/mL	16 µg/mL	0.5	–
COc1ccc2cc3[n+](cc2c1OCCN(CCn1cnc([N+](=O)[O-])c1)Cc1ccc(Cl)c(Cl)c1)CCc1cc2c(cc1-3)OCO2.[Cl-]	32 µg/mL	16 µg/mL	4 µg/mL	Stable	Stable	16 µg/mL	16 µg/mL	64 µg/mL	16 µg/mL	16 µg/mL	88.5 µg/mL	64 µg/mL	16 µg/mL	0.53	–
COc1ccc2cc3[n+](cc2c1OCCN(CCn1cnc([N+](=O)[O-])c1)Cc1ccccc1Cl)CCc1cc2c(cc1-3)OCO2.[Cl-]	4 µg/mL	64 µg/mL	16 µg/mL	Stable	Stable	16 µg/mL	8 µg/mL	16 µg/mL	16 µg/mL	4 µg/mL	95.1 µg/mL	128 µg/mL	16 µg/mL	0.51	–
COc1ccc2cc3[n+](cc2c1OCCN(CCn1cnc([N+](=O)[O-])c1)Cc1cccc(Cl)c1)CCc1cc2c(cc1-3)OCO2.[Cl-]	32 µg/mL	64 µg/mL	256 µg/mL	Stable	Stable	64 µg/mL	16 µg/mL	32 µg/mL	64 µg/mL	8 µg/mL	50.8 µg/mL	32 µg/mL	32 µg/mL	0.57	–
COc1ccc2cc3[n+](cc2c1OCCN(CCn1cnc([N+](=O)[O-])c1)Cc1ccc(Cl)cc1)CCc1cc2c(cc1-3)OCO2.[Cl-]	64 µg/mL	64 µg/mL	128 µg/mL	Stable	Stable	32 µg/mL	64 µg/mL	64 µg/mL	64 µg/mL	32 µg/mL	64.8 µg/mL	16 µg/mL	64 µg/mL	0.48	–
COc1ccc2cc3[n+](cc2c1OCCN(CCn1cncc1[N+](=O)[O-])Cc1ccc(F)cc1F)CCc1cc2c(cc1-3)OCO2.[Cl-]	32 µg/mL	4 µg/mL	4 µg/mL	Stable	Stable	8 µg/mL	8 µg/mL	16 µg/mL	8 µg/mL	8 µg/mL	98.1 µg/mL	1 µg/mL	8 µg/mL	0.52	Ratio (Pseudomonas aeruginosa [11]): 2; Activity (Albumin [12]): Active; Activity (Albumin [13]): Active; Ratio (Candida [14]): 4
COc1ccc2cc3[n+](cc2c1OCCN(CCn1cncc1[N+](=O)[O-])Cc1ccc(Cl)c(Cl)c1)CCc1cc2c(cc1-3)OCO2.[Cl-]	16 µg/mL	16 µg/mL	2 µg/mL	Stable	Stable	32 µg/mL	8 µg/mL	16 µg/mL	8 µg/mL	8 µg/mL	80.8 µg/mL	64 µg/mL	8 µg/mL	0.55	–
COc1ccc2cc3[n+](cc2c1OCCN(CCn1cncc1[N+](=O)[O-])Cc1ccccc1Cl)CCc1cc2c(cc1-3)OCO2.[Cl-]	4 µg/mL	16 µg/mL	8 µg/mL	Stable	Stable	32 µg/mL	4 µg/mL	8 µg/mL	8 µg/mL	2 µg/mL	86.4 µg/mL	32 µg/mL	4 µg/mL	0.56	Ratio (Staphylococcus aureus [15]): 8; Ratio (Escherichia coli [16]): 4; Ratio (Staphylococcus aureus [17]): 8; Ratio (Bacillus subtilis [18]): 4
COc1ccc2cc3[n+](cc2c1OCCN(CCn1cncc1[N+](=O)[O-])Cc1cccc(Cl)c1)CCc1cc2c(cc1-3)OCO2.[Cl-]	32 µg/mL	64 µg/mL	256 µg/mL	Stable	Stable	32 µg/mL	32 µg/mL	16 µg/mL	16 µg/mL	4 µg/mL	71.3 µg/mL	32 µg/mL	32 µg/mL	0.54	–
COc1ccc2cc3[n+](cc2c1OCCN(CCn1cncc1[N+](=O)[O-])Cc1ccc(Cl)cc1)CCc1cc2c(cc1-3)OCO2.[Cl-]	128 µg/mL	32 µg/mL	32 µg/mL	Stable	Stable	64 µg/mL	32 µg/mL	32 µg/mL	16 µg/mL	16 µg/mL	68.1 µg/mL	64 µg/mL	32 µg/mL	0.53	–
COc1ccc2cc3[n+](cc2c1OC)CCc1cc2c(cc1-3)OCO2.[Cl-] [BERBERINE CHLORIDE]	> 512 µg/mL	128 µg/mL	256 µg/mL	–	–	> 512 µg/mL	> 512 µg/mL	128 µg/mL	256 µg/mL	512 µg/mL	–	128 µg/mL	> 512 µg/mL	–	–
